Measurements collected from several papers.
Target: Mitogen-activated protein kinase 8 (MAPK8, Homo sapiens, UniProt P45983)

CO[C@@H]1[C@H](N(C)C(=O)c2ccccc2)C[C@H]2O[C@]1(C)n1c3ccccc3c3c4c(c5c6ccccc6n2c5c31)C(=O)NC4
inhibition (enzyme activity, inhibitor; 1 µM): 22%

C#Cc1cnc(Nc2ccnc(CO)c2)nc1Nc1ccccc1S(C)(=O)=NC#N (stereo not drawn)
remaining signal (cell-free assay; 1 µM): 54%

N#Cc1ccc(NC(=O)Nc2ccccc2)cc1
remaining binding (cell-free assay, competition with immobilised ligand; 25 µM): 78%

C1=C/COCc2cc(ccc2OCCN2CCCC2)Nc2nccc(n2)-c2cccc(c2)COC/1
remaining signal (cell-free assay; 0.1 µM): 12%

C[C@H]1CC[C@H](n2c3cnccc3c3cnc(Nc4ccc5c(n4)CCN(C(=O)CO)C5)nc32)CC1
remaining binding (binding; 1 µM): 7%

C#Cc1cc(-c2cc(Nc3nc(N[C@@H](C)c4ccc(F)cn4)ncc3Cl)n[nH]2)ccc1C=O
inhibition (enzyme activity, inhibitor; 0.2 µM): 9.62%

CCCCC(=O)Nc1ccc(-c2ccc3ncn(CCC)c(=O)c3c2)cn1
remaining binding (binding, competition with immobilised ligand; 0.5 µM): 52%

C=CC(=O)N1CCC([C@@H]2CCNc3c(C(N)=O)c(-c4ccc(Oc5ccccc5)cc4)nn32)CC1
inhibition (enzyme activity, inhibitor; 1 µM): 21%

Cc1ccc(NC(=O)c2ccnc(C(F)(F)F)c2)cc1-c1cc(OCCO)nc(N2CCOCC2)c1
remaining binding (binding; 1 µM): 80%
